{"data": "Assay results pooled from the literature", "target": "Kappa-type opioid receptor (OPRK1, Homo sapiens, UniProt P41145)", "note": "Protocols differ between the studies behind these lines."}
{"read-out": "β-arrestin recruitment", "mode": "agonist", "quantity": "EC50", "result": "0.11 µM", "Structure (SMILES)": "O=C(c1ccccn1)N(Cc1cccs1)C1(C(=O)NC2CCCCC2)CCCCC1"}
{"read-out": "cell-free assay", "method": "radioligand", "quantity": "Ki", "result": "0.11 µM", "Structure (SMILES)": "OC[C@@]12C[C@@H]1[C@@H](n1cnc3c(NC(C4CCCC4)C4CCCC4)nc(Cl)nc31)[C@H](O)[C@@H]2O"}
{"read-out": "cell-free assay", "quantity": "Ki", "result": "> 10 µM", "Structure (SMILES)": "O[C@@H]1[C@H](O)[C@@H]2C[C@@H]2[C@H]1n1cnc2c(NCc3cccc(Cl)c3)ncnc21"}
{"read-out": "β-arrestin recruitment", "mode": "agonist", "method": "imaging", "quantity": "EC50", "result": "0.39 µM", "Structure (SMILES)": "Clc1ccc(CSc2nnc(-c3ccccn3)n2Cc2cccs2)cc1Cl"}
{"read-out": "cell-free assay", "method": "radioligand", "quantity": "Ki", "result": "> 10 µM", "Structure (SMILES)": "CCCCN1CCC(COC(=O)c2ccc(N)c(OCF)c2)CC1"}
{"read-out": "cell-free assay", "quantity": "Ki", "result": "> 10 µM", "Structure (SMILES)": "CNC(=O)[C@@]12C[C@@H]1[C@@H](n1cnc3c(NC)cc(C#Cc4ccc(Cl)s4)nc31)[C@H](O)[C@@H]2O"}
{"read-out": "ligand displacement", "method": "radioligand", "quantity": "IC50", "result": "> 30 µM", "Structure (SMILES)": "CCOCc1nc(O)c(-c2nnc(Cc3ccc(Cl)cn3)o2)c(O)c1-c1c(OC)cccc1OC"}
{"read-out": "cell-free assay", "quantity": "Ki", "result": "6.46 µM", "Structure (SMILES)": "Cc1cc(C)nc(C(=O)NC[C@@H]2CCCN(Cc3ccc(F)c(F)c3)C2)c1"}
{"read-out": "cell-free assay", "quantity": "IC50", "result": "29 µM", "Structure (SMILES)": "Cc1nccc2c1c(=O)n(C)c1cc(OC[C@@H](N)CC(C)C)c(C#N)cc21"}
{"read-out": "cell-free assay", "quantity": "Ki", "result": "> 10 µM", "Structure (SMILES)": "Cc1ccc(C(=O)NCC2CCN(Cc3ccc(C(C)C)cc3)CC2)cc1"}
{"read-out": "cell-free assay", "quantity": "Ki", "result": "> 10 µM", "Structure (SMILES)": "O[C@@H]1[C@H](O)[C@@H]2C[C@@H]2[C@H]1n1cnc2c(NCCc3ccccc3)nc(C#Cc3ccccc3)nc21"}
{"read-out": "ligand displacement", "method": "radioligand", "quantity": "Ki", "result": "7.09 µM", "Structure (SMILES)": "OCCCN1CC[C@@H]2C[C@H]1c1cc(-c3ccc(C(F)(F)F)cc3)ccc12"}
